Assay outcomes deposited in PubChem BioAssay by several laboratories.
TPT1 inh: C. albicans TPT1 enzyme inhibition; hit rate 0.81% among 300,000; inhibition, % at 5 µM; AID 1962; recombinant caTPT1, FP RNA substrate dephosphorylation;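 active = inhibition above the mean of all tested compounds plus 3 SD, set per screening campaign, cut at about 24% in these data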
CSN deneddyl inh: inhibitors of human CSN-mediated cullin deneddylation; inhibition, % at 12.5 µM; Q92905; Purified CSN, SCF-Nedd8-OG deneddylation, fluorescence polarization; AID 651999; hit rate 0.38% among 360,000;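 active = pattern-corrected inhibition above about 35%, with an unprinted fluorescence ratio check between 0.5 and 1.5, limit read from the data, passing the limit was not always enough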
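Material: human Csn5 produced in HEK293T cells; Input: enzyme 0.24 nM; Reagent: SCFSkp2-Nedd8OG substrate at 10 nM final; Dosing: 12.5 µM compound; Incubation: 90 min reaction at room temperature; Detection: fluorescence polarization of the substrate; Evaluation: % inhibition of substrate cleavage by Csn5; Control set: substrate-only high control, full reaction low control.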
HNF4A DNA FP: change in binding of human HNF4 alpha to DNA; HNF4a-FITC DNA binding, fluorescence polarization, 1 h; P41235; hit rate 0.3% among 360,000; activity change, % at 10 µM; AID 1224865; in the data active = activity change above about 30%, passing the limit was not always enough
Myeloid diff MLP: promotes myeloid progenitor differentiation; ER-HoxA9 myeloid progenitors, lysozyme-GFP differentiation, flow cytometry; calls only at 10 µM; hit rate 1% among 360,000;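 active = normalized GFP-positive differentiation at or above the plate's own cutoff, the solvent-only control mean plus 3 SD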;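 also: cells exposed to compound for four days before flow analysis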
Rpn11 block: blocks the human proteasome subunit Rpn11; O00487; human 26S proteasome, Ub4-pepOG fluorescence polarization; 20S core pre-blocked with epoxomicin; inhibition, % at 20 µM; hit rate 0.59% among 360,000; AID 588493;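 active = inhibition at 20 µM, scaled to each plate's controls, above about 33%, limit read from the data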
TPT1 inh confirm: confirmation of Candida albicans TPT1 inhibitors; shares compounds with TPT1 inh; recombinant caTPT1, fluorescence polarization, RNase T1 coupled; inhibition, % at 5 µM; hit rate 74% among 2,400;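 active = inhibition above the primary screen limit, the mean inhibition of all tested compounds plus 3 SD, cut at about 25% in these data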
RNase T1 inh: RNase T1 inhibition in TPT1 counter-screen; shares compounds with TPT1 inh; RNase T1 cleavage, fluorescence polarization, 1536-well; hit rate 83% among 2,400; inhibition, % at 5 µM;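 active = inhibition above the solvent-only control well mean plus 3 SD, limit set per screening run, cut at about 23% in these data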;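 also: inhibitors block cleavage so intact labeled substrate keeps polarization high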
Rpn11 inh conf: confirmation of human proteasome Rpn11 inhibitors | purified human 26S proteasome, Ub4-pepOG fluorescence polarization; proteasome pretreated with epoxomicin | inhibition, % at 20 µM | shares compounds with Rpn11 block | AID 602318 | hit rate 29% among 1,900
MMP-2 counter-1: blocks human MMP-2, flagging nonselective RPN11 hits | shares compounds with Rpn11 block | recombinant MMP-2, FRET peptide cleavage fluorescence | inhibition, % at 20 µM | hit rate 4% among 1,900 | AID 602330;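 also: human MMP-2 activated beforehand with APMA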
Target sequence (P08253 whole entry, looked up): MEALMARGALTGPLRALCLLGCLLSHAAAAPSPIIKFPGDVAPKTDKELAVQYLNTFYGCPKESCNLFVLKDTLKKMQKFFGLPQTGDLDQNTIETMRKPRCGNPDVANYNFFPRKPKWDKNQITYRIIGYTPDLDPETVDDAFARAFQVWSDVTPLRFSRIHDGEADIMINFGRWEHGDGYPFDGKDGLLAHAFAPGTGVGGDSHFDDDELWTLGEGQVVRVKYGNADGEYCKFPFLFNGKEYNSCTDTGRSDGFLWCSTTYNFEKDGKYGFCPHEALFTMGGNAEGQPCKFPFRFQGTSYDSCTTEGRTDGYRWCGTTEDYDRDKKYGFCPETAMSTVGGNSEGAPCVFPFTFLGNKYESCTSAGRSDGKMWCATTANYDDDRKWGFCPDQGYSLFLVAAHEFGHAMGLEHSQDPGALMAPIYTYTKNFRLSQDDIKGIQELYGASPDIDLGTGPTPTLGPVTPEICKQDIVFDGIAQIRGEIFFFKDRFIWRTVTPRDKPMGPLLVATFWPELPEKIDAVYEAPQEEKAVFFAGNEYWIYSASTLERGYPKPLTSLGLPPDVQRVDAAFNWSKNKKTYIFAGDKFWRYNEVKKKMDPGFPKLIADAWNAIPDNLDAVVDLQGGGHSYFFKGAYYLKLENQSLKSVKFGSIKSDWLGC
Thrombin inh: thrombin (bovine) inhibition counter-screen. bovine thrombin cleavage of Ub4-pepOG, fluorescence polarization. hit rate 13% among 1,900. inhibition, % at 20 µM. shares compounds with Rpn11 block;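 active = mean inhibition at least 40% at 20 µM, or signal 3 deviations below plate average, so some actives read negative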
CSN deneddyl val: validation of inhibitors of human CSN-mediated cullin deneddylation | Csn5 deneddylation of SCF-Nedd8OG, fluorescence polarization, 90 min | inhibition, % at 16.6 µM | hit rate 62% among 540 | shares compounds with CSN deneddyl inh; in the data active = inhibition above about 50%
MMP-2 counter-2: MMP-2 (human) inhibition, counter-screen for CSN hits; AID 720655; hit rate 33% among 540; shares compounds with CSN deneddyl inh; inhibition, % at 16.6 µM; recombinant MMP-2, FRET substrate fluorescence, 60 min;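 active = corrected plate-normalized z-score of 5 or more, or -5 or less, or inhibition of 15% or more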
Thrombin counter: thrombin (bovine) inhibition, counter-screen for CSN hits | inhibition, % at 16.6 µM | hit rate 49% among 540 | shares compounds with CSN deneddyl inh | bovine thrombin cleavage of Ub4-pepOG, fluorescence polarization;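 active = inhibition at or above a set limit, with a fluorescence interference ratio between 0.5 and a set maximum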
HNF4a DNA conf: change in binding of human HNF4 alpha to DNA, retest. shares compounds with HNF4A DNA FP. HNF4A-FITC DNA binding, fluorescence polarization, 1 h. activity change, % at 12.5 µM. hit rate 99% among 210. AID 1224897; call rule not given here
Large screens that a line does not name were inactive (follow-up assays come after a bar, where shown); ! = a repeat was not active. An excerpt weighted towards active compounds, which were near 2.3% of everything screened. Rule as the data show it, unless noted: active = inhibition above about 40%; inactive = the rest.

COc1ccc(NC2Oc3cc4c(cc3C(c3cc(OC)c(OC)c(OC)c3)C2C)OCO4)cc1 (configuration not stated)	none (no result: TPT1 inh, Myeloid diff MLP)
CCN1C(=O)C(=Cc2ccc(N3CCOCC3)o2)C(=O)N(CC)C1=S	TPT1 inh 111.9, CSN deneddyl inh 105.9, HNF4A DNA FP 48.0 (not shown: Rpn11 block) | TPT1 inh confirm 146.3 | RNase T1 inh 136.8 | CSN deneddyl val 62.4 | MMP-2 counter-2 inactive | Thrombin counter 69.3
CS(=O)(=O)c1ccc(C2=C(CNC(=O)c3nccs3)[C@H]3CC[C@@H](C2)N3Cc2ccccc2)cc1	none (no result: TPT1 inh)
O=C1NC(=O)N(c2ccc3c(c2)OCO3)C(=O)/C1=C/c1ccc(N2CCCC2)o1	TPT1 inh 128.1, CSN deneddyl inh 41.9, Myeloid diff MLP active (not shown: Rpn11 block) | TPT1 inh confirm 142.5 | RNase T1 inh 140.2 | CSN deneddyl val 123.9 | MMP-2 counter-2 inactive | Thrombin counter 83.0
Cc1c(P(=S)(c2ccccc2)c2ccccc2)[n+]2ccccc2n1C	CSN deneddyl inh 74.5!, Rpn11 block 78.9! (no result: TPT1 inh) | Rpn11 inh conf 77.8 | MMP-2 counter-1 inactive | Thrombin inh inactive
COc1cc(N2CCOCC2)ccc1/C=C1\C(=O)NC(=O)N(Cc2cccs2)C1=O	none
Cc1ccc(-n2c(O)c(/C=N/N3CCCCC3c3cccnc3)c(=O)[nH]c2=S)cc1 (configuration not stated)	Rpn11 block 54.9 | Rpn11 inh conf 51.5 | MMP-2 counter-1 inactive | Thrombin inh inactive
CC1(C)OC(c2ccccc2)=C/C(=C/C=C2C(=O)NC(=O)NC2=O)O1	TPT1 inh 113.5, CSN deneddyl inh 96.0 (not shown: Rpn11 block) | TPT1 inh confirm 106.7 | RNase T1 inh 106.2 | CSN deneddyl val 195.4 | MMP-2 counter-2 inactive | Thrombin counter inactive
O=C(COC(=O)c1cc(Br)cc(Br)c1O)NC12CC3CC(CC(C3)C1)C2	none (no result: TPT1 inh)
C[C@]12CCC3C(CC[C@H]4C[C@@H](O)CC[C@]34C)C1CC[C@@H]2OC(=O)[C@H](N)CCCCN (some centres not stated)	none (no result: TPT1 inh)
COc1ccc(OC)c(-n2c(O)c(C=Nc3c(C)n(C)n(-c4ccccc4)c3=O)c(=O)[nH]c2=S)c1	Rpn11 block 66.3 | Rpn11 inh conf 40.7 | MMP-2 counter-1 inactive | Thrombin inh inactive
CCN(CC)CCOC(=O)c1ccc(N=Cc2c(O)[nH]c(=O)[nH]c2=O)cc1	TPT1 inh 60.3, CSN deneddyl inh 48.0, HNF4A DNA FP 60.5, Rpn11 block 99.4 | TPT1 inh confirm 70.0 | RNase T1 inh 86.6 | Rpn11 inh conf 104.3 | MMP-2 counter-1 inactive | Thrombin inh 73.5 | HNF4a DNA conf 99.0
CN1C(=O)/C(=C\c2ccc(N3CCCCCC3)cc2)C(=O)NC1=S	none
COc1ccc(N2C(=O)/C(=C/c3ccc(C)o3)C(=O)NC2=S)cc1	Rpn11 block 70.8 (no result: TPT1 inh) | Rpn11 inh conf 61.1 | MMP-2 counter-1 55.7 | Thrombin inh 62.7
NC(N)=N/N=C/c1ccc(N(c2ccccc2)c2ccccc2)cc1	Rpn11 block 90.9 (no result: Myeloid diff MLP) | Rpn11 inh conf 71.1 | MMP-2 counter-1 inactive | Thrombin inh inactive
Cc1ccc2cc(C=C(C#N)C#N)c(Cl)nc2c1	Myeloid diff MLP inconclusive
COc1ccc(CN2CCN(C(=O)COc3ccc4ccccc4c3)CC2)c(OC)c1	none
CCC(C)N1CCN(C(=O)COc2ccc3ccccc3c2)CC1 (configuration not stated)	Rpn11 block 78.6 | Rpn11 inh conf inactive | MMP-2 counter-1 inactive | Thrombin inh inactive
Cn1cccc1/C=C1\C(=O)NC(=O)N(Cc2ccco2)C1=O	none (no result: TPT1 inh)
CN(C)CCCN=Cc1c(O)n(CCc2ccccc2)c(=O)[nH]c1=O	TPT1 inh 72.5, HNF4A DNA FP 43.0, Rpn11 block 40.6 | TPT1 inh confirm 65.0 | RNase T1 inh 82.1 | Rpn11 inh conf 78.6 | MMP-2 counter-1 inactive | Thrombin inh 62.3 | HNF4a DNA conf 60.4
CCc1ccc(N2C(=O)NC(=O)/C(=C\c3cccn3CCOc3ccc(C(C)C)cc3)C2=O)cc1	Rpn11 block 61.8 | Rpn11 inh conf inactive | MMP-2 counter-1 inactive | Thrombin inh inactive
C=CCN1C(=O)/C(=C/c2ccc(Br)s2)C(=O)NC1=S	TPT1 inh 27.6, CSN deneddyl inh 37.3 (not shown: Rpn11 block) | TPT1 inh confirm inactive | RNase T1 inh 23.7 | CSN deneddyl val 81.0 | MMP-2 counter-2 inactive | Thrombin counter inactive
CC(=O)N1CCN(Cc2ccc(Cl)nc2)CC1	none
Cc1ccc2c(c1)Oc1ccccc1N=C2	none (no result: TPT1 inh)
O=C(N/N=C/c1c(O)n(Cc2ccc(F)cc2)c(=O)[nH]c1=O)c1ccccc1	none
Cc1nc2ccccn2c1P(=S)(c1ccccc1)c1ccccc1	none (no result: TPT1 inh)
O=C1NC(=S)NC(=O)C1Cc1ccccc1O	none (no result: TPT1 inh)
O=C1NC(=O)N(c2ccc(Cl)cc2)C(=O)/C1=C\c1ccc(Sc2nc3ccccc3[nH]2)o1	Rpn11 block 52.4 | Rpn11 inh conf 73.5 | MMP-2 counter-1 inactive | Thrombin inh 48.7
Cc1cccc(N2C(=O)NC(=O)/C(=C\c3cccn3-c3ccc(Cl)cc3)C2=O)c1	none
CC(C)(C)c1ccc(O)c(N=Cc2c(O)ccc3ccccc23)c1	TPT1 inh 134.9, CSN deneddyl inh 56.5, Myeloid diff MLP active (not shown: Rpn11 block) | TPT1 inh confirm 137.8 | RNase T1 inh 131.2 | CSN deneddyl val 66.6 | MMP-2 counter-2 inactive | Thrombin counter 60.8
